Assay results taken from PMC7856040 (ChemMedChem, 2020).

Key:
[1] = test system: first instar (Liverpool, LVP) Ae. aegypti; assay: larvae toxicity screen, small molecules added to the rearing water; format: in vivo; settings: for mortality at 48 h compared to VU854: 100 μM, first instar LVP larvae, one-way ANOVA, Dunnett's test; for mortality at 100 µM: Aedes aegypti, 48 h, read-out: mortality at 48 h
AeKir = AeKir (Aedes aegypti, UniProt L0EQS9); assay: fluorescence-based in vitro thallium; format: cell-based; settings: HEK293
Procedure, shortened: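 Fluorescence thallium-flux read-out in HEK293 cells expressing AeKir under tetracycline induction. Signals normalized to baseline Tl+ flux in the same line left uninduced by tetracycline. IC50 is the mean ± SEM of at least three independent experiments. Percent inhibition is taken at the highest concentration tested.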

[2] = test system: first instar (LVP or PR) Ae. aegypti; assay: larval toxicity concentration response curve; format: in vivo

Row | inhibition at 30000 µM (AeKir) | Compound | further results
1 | 61% | Cc1nnc(CNc2cc(N3CCN(S(=O)(=O)c4ccc(F)cc4)CC3)ccc2[N+](=O)[O-])s1 [Compound 9s, 5-(4-((4-fluorophenyl)sulfonyl)piperazin-1-yl)-N-((5-methyl-1,3,4-thiadiazol-2-yl)methyl)-2-nitroaniline] | mortality at 48 h compared to VU854 [1]: similarly efficacious as VU854
2 | 109% | Cc1cc(CNc2cc(N3CCN(S(=O)(=O)c4ccc(F)cc4)CC3)ccc2[N+](=O)[O-])no1 [Compound 9f, 5-(4-((4-fluorophenyl)sulfonyl)piperazin-1-yl)-N-((5-methylisoxazol-3-yl)methyl)-2-nitroaniline] | –
3 | 99% | O=[N+]([O-])c1ccc(N2CCN(S(=O)(=O)c3ccc(F)cc3)CC2)cc1NCc1ccon1 [Compound 9r, 5-(4-((4-fluorophenyl)sulfonyl)piperazin-1-yl)-N-(isoxazol-3-ylmethyl)-2-nitroaniline] | –
4 | 97% | O=[N+]([O-])c1ccc(N2CCN(S(=O)(=O)c3ccc(F)cc3)CC2)cc1NCc1nccs1 [Compound 9h, 5-(4-((4-fluorophenyl)sulfonyl)piperazin-1-yl)-2-nitro-N-(thiazol-2-ylmethyl)aniline] | –
5 | 109% | Cc1nc(CNc2cc(N3CCN(S(=O)(=O)c4ccc(F)cc4)CC3)ccc2[N+](=O)[O-])no1 [Compound 9q, 5-(4-((4-fluorophenyl)sulfonyl)piperazin-1-yl)-N-((5-methyl-1,2,4-oxadiazol-3-yl)methyl)-2-nitroaniline] | mortality at 48 h compared to VU854 [1]: similarly efficacious as VU854
6 | 111% | Cc1ncc(CNc2cc(N3CCN(S(=O)(=O)c4ccc(F)cc4)CC3)ccc2[N+](=O)[O-])s1 [Compound 9j, 5-(4-((4-fluorophenyl)sulfonyl)piperazin-1-yl)-N-((2-methylthiazol-5-yl)methyl)-2-nitroaniline] | –
7 | 100% | Cc1cnc(CNc2cc(N3CCN(S(=O)(=O)c4ccc(F)cc4)CC3)ccc2[N+](=O)[O-])o1 [Compound 9n, 5-(4-((4-fluorophenyl)sulfonyl)piperazin-1-yl)-N-((5-methyloxazol-2-yl)methyl)-2-nitroaniline] | mortality at 48 h compared to VU854 [1]: similarly efficacious as VU854
8 | 109% | CC(Nc1cc(N2CCN(S(=O)(=O)c3ccc(F)cc3)CC2)ccc1[N+](=O)[O-])c1ncco1 (stereo not shown) [Compound 9l, 5-(4-((4-fluorophenyl)sulfonyl)piperazin-1-yl)-2-nitro-N-(1-(oxazol-2-yl)ethyl)aniline] | –
9 | 99% | O=[N+]([O-])c1ccc(N2CCN(S(=O)(=O)c3ccc(F)cc3)CC2)cc1NCc1cnco1 [Compound 9m, 5-(4-((4-fluorophenyl)sulfonyl)piperazin-1-yl)-2-nitro-N-(oxazol-5-ylmethyl)aniline] | –
10 | 109% | O=[N+]([O-])c1ccc(N2CCN(S(=O)(=O)c3ccc(F)cc3)CC2)cc1NCc1ncon1 [Compound 9p, N-((1,2,4-oxadiazol-3-yl)methyl)-5-(4-((4-fluorophenyl)sulfonyl)piperazin-1-yl)-2-nitroaniline] | mortality at 100 µM ([2]; Aedes aegypti, 48 h, read-out: maximal mortality within 48 h): ~50%; pathology observed in treated larvae ([2]; contiguous trail of excrement from midgut beyond the rectum): constipation or excretory failure; mortality at 48 h compared to VU854 [1]: significantly greater mortality; mortality at 100 µM [1]: 99%
11 | 100% | O=[N+]([O-])c1ccc(N2CCN(S(=O)(=O)c3ccc(F)cc3)CC2)cc1F [Compound 8, 1-(3-fluoro-4-nitrophenyl)-4-((4-fluorophenyl)sulfonyl)piperazine] | times more potent against the LVP strain (versus PR) ([2]; CRC, 48 h): ~ 2 times; mortality at 48 h compared to VU854 [1]: significantly greater mortality; mortality at 100 µM [1]: 100%
12 | 107% | CC(Nc1cc(N2CCN(S(=O)(=O)c3ccc(F)cc3)CC2)ccc1[N+](=O)[O-])c1nccs1 (stereo not shown) [Compound 9i, 5-(4-((4-fluorophenyl)sulfonyl)piperazin-1-yl)-2-nitro-N-(1-(thiazol-2-yl)ethyl)aniline] | –
13 | 110% | Cc1nnc(CNc2cc(N3CCN(S(=O)(=O)c4ccc(F)cc4)CC3)ccc2[N+](=O)[O-])o1 [Compound 9g, 5-(4-((4-fluorophenyl)sulfonyl)piperazin-1-yl)-N-((5-methyl-1,3,4-oxadiazol-2-yl)methyl)-2-nitroaniline] | –
14 | 10% | O=[N+]([O-])c1ccc(N2CCN(S(=O)(=O)c3ccc(F)cc3)CC2)cc1NCc1cc2ccccc2o1 [Compound 9t, N-(benzofuran-2-ylmethyl)-5-(4-((4-fluorophenyl)sulfonyl)piperazin-1-yl)-2-nitroaniline] | –
15 | 106% | Cc1ncc(CNc2cc(N3CCN(S(=O)(=O)c4ccc(F)cc4)CC3)ccc2[N+](=O)[O-])o1 [Compound 9o, 5-(4-((4-fluorophenyl)sulfonyl)piperazin-1-yl)-N-((2-methyloxazol-5-yl)methyl)-2-nitroaniline] | –
16 | 96% | O=[N+]([O-])c1ccc(N2CCN(S(=O)(=O)c3ccc(F)cc3)CC2)cc1NCc1ccco1 [Compound 9a, 5-(4-((4-fluorophenyl)sulfonyl)piperazin-1-yl)-N-(furan-2-ylmethyl)-2-nitroaniline] | –
17 | 98% | O=[N+]([O-])c1ccc(N2CCN(S(=O)(=O)c3ccc(F)cc3)CC2)cc1NCc1ncco1 [Compound 9k, 5-(4-((4-fluorophenyl)sulfonyl)piperazin-1-yl)-2-nitro-N-(oxazol-2-ylmethyl)aniline] | –
18 | 29% | O=[N+]([O-])c1ccc(N2CCN(S(=O)(=O)c3ccc(F)cc3)CC2)cc1NCc1nc2ccccc2o1 [Compound 9u, N-(benzo[d]oxazol-2-ylmethyl)-5-(4-((4-fluorophenyl)sulfonyl)piperazin-1-yl)-2-nitroaniline] | –
